Measured values published in ChEMBL document CHEMBL4177551, “Bioactive Triterpenoids from the Twigs of Chaenomeles sinensis” (J Nat Prod, 2017).
pIC50: −log10 of the molar value.

Columns and labels:
[1] = system: A549; experiment: Cytotoxicity against human A549 cells assessed as inhibition of cell growth by SRB assay; format: functional, cell-based
In short: (§1)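 Human tumour lines A549, SK-OV-3, SK-MEL-2 and HCT15 (from ATCC) were tested by sulforhodamine B assay. IC50 is the concentration giving 50% inhibition of cell growth. Cisplatin served as positive control.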

[2] = system: SK-MEL-2; experiment: Cytotoxicity against human SK-MEL-2 cells assessed as inhibition of cell growth by SRB assay; format: functional, cell-based; in short: as §1
[3] = Cytotoxicity in rat C6 cells assessed as cell viability at 20 uM incubated for 24 hrs by MTT assay relative to untreated control; format: cell-based; conditions: read-out: Activity
In short: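 C6 glioma cells were seeded at 1 × 10^5 cells/well. After 24 h, medium was switched to serum-free DMEM and compounds were added at 20 μM for 24 h. Viability was read by MTT and expressed as % of untreated cells. Values are means ± SD of three independent experiments.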

[4] = system: HCT-15; experiment: Cytotoxicity against human HCT15 cells assessed as inhibition of cell growth by SRB assay; format: functional, cell-based; in short: as §1
[5] = system: C6; experiment: Neuroprotective activity in rat C6 cells assessed as induction of nerve growth factor secretion at 20 uM incubated for 24 hrs by ELISA method relative to untreated control; format: functional
In short: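 C6 glioma cells seeded at 1 × 10^5 cells/well and cultured 24 h. They were then switched to serum-free DMEM with compound at 20 μM for a further 24 h. NGF secreted into the conditioned medium was quantified by ELISA and expressed as percent of untreated control (100%). Mean ± SD of three independent experiments.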

[6] = system: SK-OV-3; experiment: Cytotoxicity against human SKOV3 cells assessed as inhibition of cell growth by SRB assay; format: functional, cell-based; in short: as §1
[7] = Cytotoxicity in mouse BV2 cells assessed as cell viability at 20 uM incubated for 24 hrs by MTT assay relative to untreated control; format: cell-based, BV-2; conditions: read-out: Activity
In short: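 BV2 cells in the LPS-stimulated NO assay (LPS 100 ng/mL, 24 h) were exposed to 20 μM compound. Viability was read by MTT assay and expressed as percent. Mean ± SD of three independent experiments.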

[8] = system: BV-2; experiment: Anti-inflammatory in mouse BV2 cells assessed as inhibition of LPS-induced nitric oxide production pre-incubated before LPS challenge for 24 hrs by Griess reagent based assay; format: functional, cell-based
In short: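 BV2 microglia seeded at 4 × 10^4 cells/well, treated with or without graded compound concentrations, then stimulated with LPS (100 ng/mL) for 24 h. Nitrite in the medium was measured with Griess reagent (0.1% N-1-naphthylethylenediamine dihydrochloride, 1% sulfanilamide, 5% phosphoric acid), 1:1 with supernatant for 10 min, A570. Quantified against a sodium nitrite standard. IC50 = concentration giving 50% inhibition of NO production.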

Row | pIC50 [8] | SMILES | pIC50 [1] | pIC50 [2] | viability at 24 h, 20 µM [3] | pIC50 [4] | Activity [5] | pIC50 [6] | viability at 24 h, 20 µM [7]
1 | – | C=C(C)[C@@H]1CC[C@]2(C(=O)O)CC[C@]3(C)[C@H](CC[C@@H]4[C@@]5(C)CC[C@H](OC(=O)/C=C/c6ccc(O)c(O)c6)C(C)(C)[C@@H]5CC[C@]43C)[C@@H]12 | 5.00 | < 5.00 | 95% | < 5.00 | 355.7% | < 5.00 | –
2 | 4.67 | CC1(C)CC[C@]2(C(=O)O)CC[C@]3(C)C(=CC[C@@H]4[C@@]5(C)C[C@@H](O)[C@@H](O)C(C)(C)[C@@H]5CC[C@]43C)[C@@H]2C1 | – | – | – | – | – | – | 87%
3 | – | C=C(C)[C@@H]1CC[C@]2(CO)CC[C@]3(C)[C@H](CC[C@@H]4[C@@]5(C)CC[C@H](OC(=O)/C=C\c6ccc(O)c(O)c6)C(C)(C)[C@@H]5CC[C@]43C)[C@@H]12 | < 5.00 | 5.70 | – | < 5.00 | – | 5.08 | –
4 | 4.43 | COc1cc(/C=C\C(=O)O[C@H]2[C@H](O)C[C@]3(C)[C@H]4CC=C5[C@H]6[C@](C(=O)O)(CC[C@@H](C)[C@@]6(C)O)CC[C@@]5(C)[C@]4(C)CC[C@H]3C2(C)C)ccc1O | – | – | – | – | – | – | 111%
5 | – | C=C(C)[C@@H]1CC[C@]2(CO)CC[C@]3(C)[C@H](CC[C@@H]4[C@@]5(C)CC[C@H](OC(=O)/C=C/c6ccc(O)c(O)c6)C(C)(C)[C@@H]5CC[C@]43C)[C@@H]12 | < 5.00 | 5.54 | – | < 5.00 | – | 5.05 | –
6 | 4.33 | C[C@H]1[C@H](C)CC[C@]2(C(=O)O)CC[C@]3(C)C(=CC[C@@H]4[C@@]5(C)C[C@@H](O)[C@H](O)C(C)(C)[C@@H]5CC[C@]43C)[C@H]12 [COROSOLIC ACID] | – | – | – | – | – | – | 100%
7 | 4.75 | CC1(C)CC[C@]2(C(=O)O)CC[C@]3(C)C(=CC[C@@H]4[C@@]5(C)C[C@@H](O)[C@H](O)C(C)(C)[C@@H]5CC[C@]43C)[C@@H]2C1 [MASLINIC ACID] | – | – | – | – | – | – | 30.4%
8 | – | CCCCC/C=C/C(=O)CCc1ccc(O)c(OC)c1 [SHOGAOL] | – | – | 126% | – | 168.6% | – | –
9 | 4.66 | CNC(=N)NCCC[C@H](N)C(=O)O [TILARGININE] | – | – | – | – | – | – | 114%
10 | – | C[C@@H]1CC[C@]2(C(=O)O)CC[C@]3(C)C(=CC[C@@H]4[C@@]5(C)C[C@@H](O)[C@H](O)C(C)(C)[C@@H]5CC[C@]43C)[C@@H]2[C@]1(C)O [TOMENTIC ACID] | – | – | 100% | – | 167.4% | – | –

Row | SMILES | pIC50 [8] | pIC50 [1] | pIC50 [2] | viability at 24 h, 20 µM [3] | pIC50 [4] | Activity [5] | pIC50 [6] | viability at 24 h, 20 µM [7]
11 | C=C(C)[C@@H]1CC[C@]2(C(=O)O)CC[C@]3(C)[C@H](CC[C@@H]4[C@@]5(C)CC[C@H](OC(=O)/C=C\c6ccc(O)c(O)c6)C(C)(C)[C@@H]5CC[C@]43C)[C@@H]12 | 4.87 | 6.05 | 5.17 | – | 5.42 | – | 5.12 | 35.3%
12 | C=C(C)[C@@H]1CC[C@]2(C(=O)O)CC[C@]3(C)[C@H](CC[C@@H]4[C@@]5(C)C[C@@H](O)[C@H](O)C(C)(C)[C@@H]5CC[C@]43C)[C@@H]12 [ALPHITOLIC ACID] | 4.84 | – | – | – | – | – | – | 71%
13 | C=C(C)[C@@H]1CC[C@]2(C(=O)O)CC[C@]3(C)[C@H](CC[C@@H]4[C@@]5(C)CC[C@H](O)C(C)(C)[C@@H]5CC[C@]43C)[C@@H]12 [BETULINIC ACID] | 5.35 | 5.51 | < 5.00 | 77.3% | 5.06 | 177.6% | < 5.00 | 59.6%
14 | C=C(C)[C@@H]1CC[C@]2(CO)CC[C@]3(C)[C@H](CC[C@@H]4[C@@]5(C)CC[C@H](O)[C@](C)(CO)[C@@H]5CC[C@]43C)[C@@H]12 [ILEKUDINOL C] | 4.59 | 5.29 | < 5.00 | – | < 5.00 | – | < 5.00 | 88%
